In the library only some 3.7% were active in any assay of this set; here they are far more common.
KCNK9 inh: KCNK9 potassium channel inhibitors, primary screen, HEK293 cells, thallium flux; FluxOR thallium flux fluorescence; active compounds read low; 310,000 tested, 1.2% active; B-score at 10 µM; Potassium channel subfamily K member 9 (Homo sapiens), Q9NPC2;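 active means ratio B-score over 3 SD below the library mean, with starting fluorescence within 5 SD of its mean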;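 further: negative B-score means less thallium flux so channel inhibition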
hERG protect: hERG rescue from dofetilide block, primary screen, cell-based, CHO-hERG, FluxOR thallium flux, dofetilide IC70 | 310,000 tested, 0.51% active | activation (rescue from dofetilide block), less the hit threshold, % at 10 µM | dofetilide IC70 present;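 active means activation above the mean of controls blocked by dofetilide plus 5 SD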;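 further: thallium influx through hERG after potassium depolarization seen as dye fluorescence rise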
KCNQ1 pot: potentiators or activators of KCNQ1 channel, primary screen, cell-based, thallium flux, high-throughput | CHO-K1 KCNQ1, thallium flux FluxOR fluorescence; active compounds read high | B-score at 10 µM | 310,000 tested, 0.35% active;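 active means fluorescence ratio B-score, a plate-corrected score, at least three library SD, with initial intensity B-score within 5 SD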
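System: CHO-K1 cells stably expressing KCNQ1 / Medium: assay buffer for compound exposure, DMSO matched across wells / Reagent: thallium- and potassium-containing depolarizing buffer / Compound: one concentration, matched DMSO / Incubation: 20 min compound pretreatment at room temperature / Measured by: kinetic FluxOR fluorescence, 10 s baseline plus 110 s post-stimulus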
KCNK3 block: human KCNK3 channel inhibitors, primary screen, CHO cells, FluxOR thallium flux, B-score; 340,000 tested, 0.84% active; AID 602410, 2012; B-score at 10 µM; Potassium channel subfamily K member 3 (Homo sapiens), O14649; FluxOR fluorescence; active compounds read low;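 active means B-score under library mean minus 4 SD, starting fluorescence ratio at most library mean plus 5 SD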;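 further: more negative B-score means stronger inhibition of thallium flux through KCNK3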
KCNQ1 block: inhibitors of human KCNQ1 channel, primary screen, cell-based, thallium flux, high-throughput | 310,000 tested, 1.3% active | B-score at 10 µM | AID 2642, 2010 | CHO-K1 KCNQ1, FluxOR thallium flux fluorescence; active compounds read high;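 active means compounds whose thallium flux B-score, printed positive for inhibition, exceeds three library SD while starting fluorescence stays within three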;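 further: channel opened by potassium depolarization with thallium stimulus after 20 min compound exposure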
Kir21 block: inhibitors of mouse Kir2.1 inward-rectifier potassium channel | HEK293-Kir2.1, FluxOR thallium flux fluorescence; active compounds read low | B-score at 10 µM | AID 1672, 2009 | Inward rectifier potassium channel 2 (Mus musculus), P35561 | 310,000 tested, 0.85% active;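 active means fluorescence ratio B-score at or below minus 3 SD of library scores, with starting-brightness B-score within 2 SD, cut at about -4.2 in these data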;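 further: channel flux triggered by added potassium and thallium sulfate stimulus; B-score of peak minus minimum fluorescence over baseline after thallium stimulus; more negative B-score means stronger Kir2.1 block with less thallium influx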
Target sequence (P35561 whole entry, looked up): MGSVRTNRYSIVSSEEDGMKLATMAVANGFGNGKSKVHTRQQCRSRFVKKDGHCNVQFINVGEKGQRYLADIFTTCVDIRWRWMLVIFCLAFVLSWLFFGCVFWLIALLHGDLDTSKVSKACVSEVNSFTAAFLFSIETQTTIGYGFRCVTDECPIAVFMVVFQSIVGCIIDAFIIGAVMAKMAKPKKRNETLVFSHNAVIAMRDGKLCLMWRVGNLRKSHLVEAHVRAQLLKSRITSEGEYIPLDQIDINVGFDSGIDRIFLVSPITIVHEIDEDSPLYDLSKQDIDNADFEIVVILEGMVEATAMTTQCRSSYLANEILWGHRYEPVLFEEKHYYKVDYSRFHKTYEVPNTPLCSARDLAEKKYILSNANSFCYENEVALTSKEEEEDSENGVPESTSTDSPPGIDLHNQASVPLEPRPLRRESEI
Numbers without * were called inactive; i = inactive; nt = no result given.

SMILES	KCNK9 inh	hERG protect	KCNQ1 pot	KCNK3 block	KCNQ1 block	Kir21 block
O=C(Nc1ccccc1)c1ccc(-c2ccc(Br)cc2)o1	i	-4.7	i	i	i	0.03
Cc1ccc2nc(-c3ccc(NC(=S)NC(=O)C(C)C)cc3)sc2c1	i	-7.5	i	i	i	-1.11
Cc1cc(NC(=O)c2cccc(Br)c2)no1	i	-6.0	i	i	i	-1.22
O=C(CN(C(=O)c1cccc([N+](=O)[O-])c1)C1CCCCC1)Nc1ccc(Cl)c([N+](=O)[O-])c1	i	-4.4	i	i	i	2.01
Cc1ccc(C)c(NS(=O)(=O)c2c(C)ccc3nsnc23)c1	i	-11.4	i	i	i	-3.11
c1ccc(-c2csc3nnc(SCc4ccc5c(c4)OCCO5)n23)cc1	i	-1.7	i	i	i	-5.23*
CNC(=O)c1ccccc1NC(=O)c1ccc(C)c(S(=O)(=O)N2CCCCC2)c1	i	8.7*	i	i	i	-0.02
O=[N+]([O-])c1cc([N+](=O)[O-])c(Oc2ccccc2F)cc1NN1CCCCC1	i	-15.2	i	i	i	0.34
CC(Oc1ccc(Cl)cc1Cl)C(=O)Nc1cccnc1 (stereo not drawn)	i	6.5*	i	i	i	-1.59
O=C(/C=C/c1cccc(Cl)c1)N1CCC(Cc2ccccc2)CC1	i	-9.5	i	i	8*	-0.15
O=C(Nc1cccc(S(=O)(=O)N2CCCCC2)c1)c1cc2ccccc2o1	nt	nt	nt	-11.2*	nt	nt
Cc1ccc(S(=O)(=O)/N=C2/NC(=O)/C(=C\c3ccccc3)S2)cc1	nt	nt	nt	i	nt	nt
COc1ccc(CNCC(O)(c2ccccc2)c2ccc(F)cc2)cc1 (stereo not drawn)	i	-11.5	i	i	i	-7.05*
CN(C)S(=O)(=O)N(CC(=O)N(Cc1ccccc1)Cc1ccccc1)c1ccccc1	i	-17.4	i	i	i	0.01
N#Cc1c(Nc2ccccc2)sc(C(=O)c2ccc(F)cc2)c1N	i	-5.1	i	i	i	-1.87
Cc1ccc(S(=O)(=O)N(C)C)cc1-n1c(SCC(=O)Nc2ccccc2)nc2ccccc2c1=O	-7.93*	-12.3	i	i	i	-0.84
C[C@H](NC(=O)c1ccc2ccccc2c1)C(=O)N1CCC2(CC1)NCCc1[nH]cnc12	i	-4.6	i	i	i	-1.36
CC(CC1C(C#N)=C(N)SC(N)=C1C#N)c1ccccc1 (stereo not drawn)	i	-8.9	i	i	7*	0.5
O=C(CCl)c1ccc2[nH]c(=O)oc2c1	i	-16.0	i	i	i	1.53
COC(=O)c1c(NC(=O)C(C)(C)C)csc1C	i	8.2*	i	i	i	-0.36
OC(CNC1CCCCC1)COCCOc1ccc(Br)cc1 (stereo not drawn)	i	-10.9	i	i	i	-4.27*
CCC(C)c1ccccc1NC(=O)C(C)N(C)Cc1cccc(OC)c1 (stereo not drawn)	i	-12.9	i	i	i	-1.48
COc1cc(C2NC(=O)NC(C)=C2C(=O)OCC2CCCCC2)ccc1O (stereo not drawn)	i	7.1*	i	i	i	1.74
CCOc1ccc(NC(=O)CN(C)C(=O)CC(NC(=O)c2ccccc2)c2ccccc2)cc1OCC (stereo not drawn)	i	-13.2	i	i	i	0.58
Cc1ccc2c(c1)C(=O)CC(c1ccc3c(c1)OCCO3)O2 (stereo not drawn)	i	-4.2	i	i	i	0.75
O=C(NC(=S)Nc1ccccc1N1CCOCC1)c1sc2ccccc2c1Cl	i	-6.5	13*	i	i	1.17
Cc1cccc(S(=O)(=O)c2c(N)n(Cc3ccco3)c3nc4ccccc4nc23)c1	i	-9.6	i	i	6*	0.03
CC(Sc1ccc(Cl)cc1)C(=O)Nc1ccc2c(c1)OCO2 (stereo not drawn)	i	-7.5	i	i	i	-0.31
Cc1cc(-c2nnnn2-c2ccc(F)cc2)no1	i	-12.7	i	i	i	0.12
